Source: ChEMBL document CHEMBL1144184, “Preparation and biological evaluation of 5-substituted retinoic acids” (2008)
The source made the active and inactive calls. The rule behind the calls is not given here.

What was measured:
HL-60 [1] = assay: Cell cycle arrest in human HL-60 cells assessed as accumulation at G0/G1 phase at 10 pM to 1 uM by FACS; assay type: functional, cell-based
Procedure, shortened: (§1)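 HL-60 cells (RPMI-1640, 10% dextran-coated charcoal-treated FCS, kanamycin; S-phase synchronized twice with 2.5 mM thymidine) seeded 10⁵ cells/well and exposed to retinoids for 3 days at 37 °C, 5% CO₂. Cells permeabilized with 0.2% Triton-X plus RNase (37 °C, 1 h), stained with propidium iodide (4 °C, 20 min), and cell cycle phases quantified by flow cytometry (488 nm argon laser).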

HL-60 [2] = assay: Antiproliferative activity against human HL-60 cells assessed as cell cycle distribution at 0.0001 uM to 1 uM after 3 days by FACS relative to ATRA; assay type: functional; procedure, shortened: as §1
HL-60 [3] = assay: Induction of human HL-60 cell differentiation assessed as cell surface CD11b antigen expression measured as mean fluorescence index at 0.0001 uM to 1 uM after 3 days by FACS relative to ATRA; assay type: functional
Procedure, shortened: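 Thymidine-synchronized HL-60 cells, 10⁵ cells/well, cultured 3 days with retinoids (10^-10–10^-6 M) in RPMI-1640. CD11b surface expression quantified by flow cytometry (excitation 490 nm, emission 520 nm), 10⁴ cells counted per treatment. Readout is mean fluorescence index (% fluorescent cells × mean intensity), normalized to ATRA values.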

HL-60 [4] = assay: Induction of apoptosis in human HL-60 cells assessed as DNA fragmentation by agarose gel electrophoresis; assay type: functional, cell-based
Procedure, shortened: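 HL-60 cells exposed to increasing retinoid concentrations. DNA isolated from each culture, run on a 2% agarose gel, stained with ethidium bromide and viewed under UV. Laddering scored as positive or negative.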

[5] = target: T1, Retinoic acid receptor beta (Homo sapiens) (UniProt P10826); assay: Increase in transcriptional activity of human RARbeta receptor expressed in human MG63 cells co-transfected with pGL3-RARE at 1 uM by luciferase reporter gene assay relative to ATRA; assay type: cell-based; conditions: MG-63, in the assay text read “relative to control” for “relative to ATRA”
T1 sequence (whole entry): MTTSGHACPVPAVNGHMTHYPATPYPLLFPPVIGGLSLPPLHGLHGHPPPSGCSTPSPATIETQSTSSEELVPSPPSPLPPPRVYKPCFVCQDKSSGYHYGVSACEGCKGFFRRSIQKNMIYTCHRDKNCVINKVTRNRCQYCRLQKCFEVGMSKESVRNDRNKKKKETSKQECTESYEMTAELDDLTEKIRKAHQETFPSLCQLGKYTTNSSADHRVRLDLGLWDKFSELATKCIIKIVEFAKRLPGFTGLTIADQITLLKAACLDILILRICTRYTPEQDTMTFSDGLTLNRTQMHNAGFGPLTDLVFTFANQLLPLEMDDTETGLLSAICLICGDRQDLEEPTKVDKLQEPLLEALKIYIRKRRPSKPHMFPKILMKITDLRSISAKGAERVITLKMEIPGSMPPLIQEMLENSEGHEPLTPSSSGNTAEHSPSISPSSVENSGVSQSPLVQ
Procedure, shortened: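 MG-63 osteosarcoma cells in DMEM with 10% charcoal-stripped FCS were seeded 2 × 10⁵/well the day before transfection. Cotransfected (Tfx-50) with human RARβ promoter–RARE3-SV40-luciferase reporter and pRL-CMV control. Retinoids applied for 2 days at 10^-6 M. Firefly luciferase normalized to Sea Pansy luciferase, expressed as fold induction over control. At least three repeats, mean ± SE.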

CCCCC1=C(/C=C/C(C)=C/C=C/C(C)=C/C(=O)O)C(C)(C)CCC1
Activity (HL-60 [1]): Active | Activity (HL-60 [2]): 193 | Activity (HL-60 [3]): 129 | Activity (HL-60 [4]): inactive | Activity [5]: Active

CC(=C/C=C/C(C)=C/C(=O)O)/C=C/C1=C(Cc2ccc3ccccc3c2)CCCC1(C)C
Activity (HL-60 [2]): <0.81 | Activity (HL-60 [3]): <0.22 | Activity (HL-60 [4]): inactive

CC(=C/C=C/C(C)=C/C(=O)O)/C=C/C1=C(CC(C)C)CCCC1(C)C
Activity (HL-60 [2]): 16 | Activity (HL-60 [3]): 10 | Activity (HL-60 [4]): inactive

CC(/C=C/C1=C(Cc2ccccc2)CCCC1(C)C)=C\C=C\C(C)=C\C(=O)O
Activity (HL-60 [1]): Active | Activity (HL-60 [2]): 2 | Activity (HL-60 [3]): 2 | Activity (HL-60 [4]): inactive | Activity [5]: Active

CC(/C=C/C1=C(CC(C)C)CCCC1(C)C)=C\C=C\C(C)=C\C(=O)O
Activity (HL-60 [1]): Active | Activity (HL-60 [2]): 35 | Activity (HL-60 [3]): 310 | Activity (HL-60 [4]): inactive | Activity [5]: Active

CCCCC1=C(/C=C/C(C)=C\C=C\C(C)=C\C(=O)O)C(C)(C)CCC1
Activity (HL-60 [2]): 14 | Activity (HL-60 [3]): 9 | Activity (HL-60 [4]): inactive

CC(=C/C=C/C(C)=C/C(=O)O)/C=C/C1=C(Cc2ccccc2)CCCC1(C)C
Activity (HL-60 [2]): 11 | Activity (HL-60 [3]): 6 | Activity (HL-60 [4]): inactive

CC(/C=C/C1=C(Cc2ccc3ccccc3c2)CCCC1(C)C)=C\C=C\C(C)=C\C(=O)O
Activity (HL-60 [1]): Active | Activity (HL-60 [2]): <0.81 | Activity (HL-60 [3]): <0.22 | Activity (HL-60 [4]): inactive | Activity [5]: Active
